Assay results published in ChEMBL document CHEMBL1129933, “Tyrosine kinase inhibitors. 6. Structure-activity relationships among N- and 3-substituted 2,2'-diselenobis(1H-indoles) for inhibition of protein tyrosine kinases and comparative in vitro and in vivo studies against selected sulfur congeners” (J Med Chem, 1997).

Tests used:
[1] = tested on: B16; assay: In vivo activity against murine B16 melanoma, percent treated/control tumor mass at 0.75 mg/kg ip dose at 4 hour intervals 3x a day for 9 days; format: functional, Mus musculus; conditions: route intraperitoneal
In short: (§1)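 Murine tumours were maintained by serial transplantation (~30 mg fragments every 2 weeks): B16 in C57BL/6 and colon 26 in BALB/c. They were tested in F1 hosts, B6C3F1 for B16 and CD2F1 for colon 26, weighing 18-22 g. Treatment was ip daily or q4h ×3 for 9 days. Weight change was the difference between mean group weights on the last and first treatment days, from life-span assays.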

[2] = tested on: MCF7; assay: In vivo activity against human MCF-7 xenograft, weight change after 12.0 mg/kg ip dose for 5-11 days; format: functional; conditions: route intraperitoneal
In short: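 MCF-7 breast carcinoma xenografts were serially passaged in nude mice (NCr nu/nu) and implanted in randomized 18-22 g mice on day 0. Dosing was ip bolus, either daily or q4h ×3 daily, with vehicle of distilled H2O or 10% DMA in 50 mM lactic acid buffer, pH 4.0. Weight change was taken as the maximum treatment-related loss.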

[3] = target: Fibroblast growth factor receptor (Mus musculus, UniProt P21803+Q03142+P16092+Q61851); assay: Inhibition of fibroblast growth factor (bFGF)-mediated autophosphorylation of FGF-R in Swiss 3T3 mouse fibroblasts; format: functional
In short: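 Swiss 3T3 fibroblasts were treated 2 h with a range of compound concentrations, then stimulated for 5 min with growth factor (bFGF). Receptor tyrosine phosphorylation was read by extraction and western blotting.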

[4] = tested on: A-431; assay: In vivo activity against human A431 epidermoid xenograft, weight change after 10 mg/kg sc dose for 9-15 days; format: functional; conditions: route subcutaneous
In short: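 Nude mice (NCr nu/nu, 18-22 g) bearing sc A431 fragments in the right axilla (day 0) received continuous sc infusion from an Alzet miniosmotic pump implanted under ketamine-xylazine. Pumps were removed or replaced under lidocaine-epinephrine for longer therapy, in 7-day and 27-day studies. Daily dose was the maximum deliverable without significant precipitation. Weight change was taken as the maximum treatment-related loss.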

[5] = tested on: A-431; assay: In vivo activity against human A431 epidermoid xenograft, tumor growth delay (T-C) at 9 mg/kg administered subcutaneously for 1-27 days; conditions: route subcutaneous
[6] = tested on: M5076; assay: In vivo activity against murine M5076 sarcoma, tumor growth delay (T-C) at 3.0 mg/kg ip dose at 4 hour intervals 3x a day for 9 days; conditions: route intraperitoneal
[7] = tested on: A-431; assay: In vivo activity against human A431 epidermoid xenograft, tumor growth delay (T-C) at 10 mg/kg administered subcutaneously for 9-15 days; conditions: route subcutaneous
[8] = tested on: Colon 26; assay: In vivo activity against murine colon 26, net cell kill at 0.75 mg/kg ip dose at 4 hour intervals 3x a day for 9 days; format: functional, Mus musculus; conditions: route intraperitoneal
In short: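 Colon 26 was passaged in BALB/c mice; tested in CD2F1 mice (18-22 g, randomized) implanted on day 0 ip with counted cells or sc with fragments. Dosing was ip bolus, daily or q4h ×3 daily, by average cage weight. Vehicle was distilled H2O or 10% DMA in 50 mM lactic acid, pH 4.0. Net cell kill = log tumor-burden reduction between first and last treatments.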

[9] = tested on: M5076; assay: In vivo activity against murine M5076 sarcoma, weight change after 3.0 mg/kg ip dose at 4 hour intervals 3x a day for 9 days; format: functional, Mus musculus; conditions: route intraperitoneal
In short: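 M5076 sarcoma was serially transplanted in C57BL/6 mice and tested in B6C3F1 mice (18-22 g) given ip q4h ×3 daily for 9 days. Weight change was taken as the maximum treatment-related weight loss in the growth-delay assay.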

[10] = target: Epidermal growth factor receptor (Homo sapiens, UniProt P00533); assay: Inhibition of epidermal growth factor receptor (EGFr)
[11] = tested on: B16; assay: In vivo activity against murine B16 melanoma, percent treated/control tumor mass at 3.0 mg/kg ip dose for 9 days; format: functional, Mus musculus; conditions: route intraperitoneal; in short: as §1
[12] = target: Platelet-derived growth factor receptor beta (Mus musculus, UniProt P05622); assay: Inhibition of platelet-derived growth factor receptor (PDGFr) autophosphorylation; format: functional
In short: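 Swiss 3T3 fibroblasts were treated 2 h with a range of compound concentrations, then stimulated 5 min with growth factor. Receptor tyrosine phosphorylation was assessed by cell extraction and western blotting.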

[13] = tested on: B16; assay: In vivo activity against murine B16 melanoma, weight change after 3.0 mg/kg i.p. dose for 9 days; format: functional, Mus musculus; conditions: route intraperitoneal; in short: as §1

Sequence of Platelet-derived growth factor receptor beta (P05622 whole entry): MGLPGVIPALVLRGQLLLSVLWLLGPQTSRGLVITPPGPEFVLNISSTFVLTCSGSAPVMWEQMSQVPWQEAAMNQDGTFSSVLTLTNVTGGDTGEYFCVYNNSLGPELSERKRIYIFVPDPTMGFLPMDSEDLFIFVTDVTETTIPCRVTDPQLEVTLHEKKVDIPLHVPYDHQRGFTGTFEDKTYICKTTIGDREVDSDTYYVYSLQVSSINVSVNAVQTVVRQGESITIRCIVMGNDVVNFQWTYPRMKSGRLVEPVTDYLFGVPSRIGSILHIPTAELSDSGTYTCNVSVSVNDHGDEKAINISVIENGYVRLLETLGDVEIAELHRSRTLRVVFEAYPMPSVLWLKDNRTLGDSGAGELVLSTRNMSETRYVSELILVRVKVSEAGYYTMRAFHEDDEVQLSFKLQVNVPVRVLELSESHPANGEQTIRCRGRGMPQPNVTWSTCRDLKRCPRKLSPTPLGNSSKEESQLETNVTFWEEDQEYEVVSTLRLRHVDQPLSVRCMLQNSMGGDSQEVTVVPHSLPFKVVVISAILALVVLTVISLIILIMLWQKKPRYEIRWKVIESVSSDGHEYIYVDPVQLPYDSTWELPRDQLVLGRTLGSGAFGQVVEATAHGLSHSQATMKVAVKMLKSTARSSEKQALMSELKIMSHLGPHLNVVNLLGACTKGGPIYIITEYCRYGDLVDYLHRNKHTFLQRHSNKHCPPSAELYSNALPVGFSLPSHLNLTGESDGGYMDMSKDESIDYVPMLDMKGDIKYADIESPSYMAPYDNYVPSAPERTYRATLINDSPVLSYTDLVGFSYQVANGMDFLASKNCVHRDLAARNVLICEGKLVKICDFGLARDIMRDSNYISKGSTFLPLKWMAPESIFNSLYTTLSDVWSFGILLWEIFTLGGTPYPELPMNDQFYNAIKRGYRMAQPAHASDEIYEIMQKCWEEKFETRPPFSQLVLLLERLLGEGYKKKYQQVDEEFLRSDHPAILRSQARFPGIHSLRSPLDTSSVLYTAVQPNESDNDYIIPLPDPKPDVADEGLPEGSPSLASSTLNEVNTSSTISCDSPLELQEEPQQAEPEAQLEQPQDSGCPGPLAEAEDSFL
Sequence of Epidermal growth factor receptor (P00533 whole entry): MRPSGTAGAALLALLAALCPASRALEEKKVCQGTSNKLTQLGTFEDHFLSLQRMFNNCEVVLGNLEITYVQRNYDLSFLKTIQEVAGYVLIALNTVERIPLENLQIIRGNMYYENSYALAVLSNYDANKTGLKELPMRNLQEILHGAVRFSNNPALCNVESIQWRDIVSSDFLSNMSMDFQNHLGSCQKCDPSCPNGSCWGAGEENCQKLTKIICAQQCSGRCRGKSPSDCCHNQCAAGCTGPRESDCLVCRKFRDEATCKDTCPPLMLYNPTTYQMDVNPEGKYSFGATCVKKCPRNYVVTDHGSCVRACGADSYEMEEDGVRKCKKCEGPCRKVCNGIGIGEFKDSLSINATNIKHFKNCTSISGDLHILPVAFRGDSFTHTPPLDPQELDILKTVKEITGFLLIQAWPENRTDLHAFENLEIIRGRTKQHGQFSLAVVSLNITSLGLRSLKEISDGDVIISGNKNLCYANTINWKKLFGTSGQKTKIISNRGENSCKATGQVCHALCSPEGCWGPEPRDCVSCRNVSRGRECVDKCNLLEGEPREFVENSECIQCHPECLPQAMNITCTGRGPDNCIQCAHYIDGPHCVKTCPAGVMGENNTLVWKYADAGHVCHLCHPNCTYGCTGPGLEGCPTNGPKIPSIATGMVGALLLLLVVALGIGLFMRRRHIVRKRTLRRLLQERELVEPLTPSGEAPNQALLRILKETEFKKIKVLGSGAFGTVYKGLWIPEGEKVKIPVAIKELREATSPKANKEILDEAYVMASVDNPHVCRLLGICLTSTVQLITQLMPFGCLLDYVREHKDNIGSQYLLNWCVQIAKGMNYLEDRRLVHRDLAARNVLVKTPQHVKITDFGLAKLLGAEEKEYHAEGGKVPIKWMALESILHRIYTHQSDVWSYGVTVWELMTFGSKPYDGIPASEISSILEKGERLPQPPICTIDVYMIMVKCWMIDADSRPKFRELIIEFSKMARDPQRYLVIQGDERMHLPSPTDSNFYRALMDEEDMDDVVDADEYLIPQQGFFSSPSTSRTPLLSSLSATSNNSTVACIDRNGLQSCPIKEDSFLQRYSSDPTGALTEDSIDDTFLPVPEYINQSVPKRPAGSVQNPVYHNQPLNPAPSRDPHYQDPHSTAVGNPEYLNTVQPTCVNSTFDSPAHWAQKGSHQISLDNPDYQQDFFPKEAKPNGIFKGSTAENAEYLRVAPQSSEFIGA

## NC(Cc1c(SSc2[nH]c3ccccc3c2CC(N)C(=O)NCc2ccccc2)[nH]c2ccccc12)C(=O)NCc1ccccc1 (stereo not drawn)
[1]
  T/C: 99%
[2]
  Weight change: -0.4 g
[3]
  IC50: 2.3 µM
[4]
  Weight change: -1.2 g
[5]
  T-C: 1 days
[6]
  T-C: 0.7 days
[7]
  T-C: 1.9 days
[8]
  Net cell kill: -0.2 log10
[9]
  Weight change: -0.5 g
[10]
  IC50: 7.4 µM
[11]
  T/C: 100%
[12]
  IC50: 6.2 µM
[13]
  Weight change: 1.4 g
